The list is not random: actives were taken first. Their share in the collection is about 1.8%.
CHRM4 agonist = CHRM4 agonism in calcium assay; CHO-K1 hM4/Gqi5, Fluo-8 calcium fluorescence; vehicle 0%, full acetylcholine response 100%; activation, % at 3 µM; 360,000 tested, 0.14% active; AID 624127;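 active means activation above the run mean over all test wells plus 3 SD, cut at about 32% in these data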;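 further: peak over basal fluorescence ratio per well then scaled between controls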
CHRM4 PAM = positive allosteric modulators of human muscarinic M4 receptor | P08173 | CHO-K1 hM4/Gqi5, Fluo-8 calcium fluorescence, ACh EC20; 0% = ACh EC20, 100% = maximal ACh | activation, % at 3 µM | 360,000 tested, 0.4% active | AID 624126;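 active means activation above its plate's cutoff, the mean activation of sample wells plus 3 SD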
CHRM5 antagonist = antagonists of human muscarinic M5 receptor (CHRM5). P08912. CHO-hM5 cells, Fluo-8 calcium fluorescence, ACh EC80. inhibition, % at 3 µM. 360,000 tested, 0.59% active;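 active means inhibition above a per-plate cutoff, the mean of that plate's test compounds plus 3 SD, cut at about 27% in these data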
Target sequence (P08912 whole entry, looked up): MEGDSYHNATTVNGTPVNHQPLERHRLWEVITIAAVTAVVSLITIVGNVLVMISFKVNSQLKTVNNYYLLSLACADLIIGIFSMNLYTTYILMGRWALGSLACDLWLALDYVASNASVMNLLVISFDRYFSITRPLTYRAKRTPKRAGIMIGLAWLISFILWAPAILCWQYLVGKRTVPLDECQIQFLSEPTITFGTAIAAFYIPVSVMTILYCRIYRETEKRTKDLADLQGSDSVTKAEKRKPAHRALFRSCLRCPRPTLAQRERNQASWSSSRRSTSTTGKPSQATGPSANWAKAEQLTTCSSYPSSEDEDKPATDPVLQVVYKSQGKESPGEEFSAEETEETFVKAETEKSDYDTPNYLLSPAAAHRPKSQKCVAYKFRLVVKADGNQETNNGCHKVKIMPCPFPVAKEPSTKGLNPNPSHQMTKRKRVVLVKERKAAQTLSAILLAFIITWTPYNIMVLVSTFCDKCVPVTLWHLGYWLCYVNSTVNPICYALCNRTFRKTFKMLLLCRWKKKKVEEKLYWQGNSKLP
M5 PAM = CHRM5 positive allosteric modulation | 360,000 tested, 0.3% active | P08912 | AID 624038 | CHO-K1 hM5, Fluo-8 calcium, ACh EC20 PAM; 0% = ACh EC20, 100% = ACh EC100 | activation, % at 3 µM;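 active means activation above the run cutoff, the mean activation of all test compounds plus 3 SD, cut at about 18% in these data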
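Probe or stimulus: acetylcholine, EC20 level; Assay system: human M5 receptor in CHO-K1 cells; Schedule: compound preincubation 140 s before EC20 acetylcholine addition; Technique: intracellular calcium via Fluo-8 fluorescence; Dosing: single-point, 3 µM nominal; Read-out basis: percent activation from peak-over-basal fluorescence ratio, scaled EC20-to-EC100 acetylcholine; Repeats: one well per compound, no replicates.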
CHRM4 antagonist = antagonists of human muscarinic M4 receptor (CHRM4). P08173. CHO-hM4 cells, ACh EC80, Fluo-8 calcium fluorescence. inhibition, % at 3 µM. 360,000 tested, 0.73% active. AID 624125;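 active means inhibition above its plate's cutoff, the mean inhibition of sample wells plus 3 SD, cut at about 27% in these data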
M5 ag = agonists of human muscarinic M5 receptor (CHRM5); CHO-K1 hM5 cells, Fluo-8 calcium fluorescence; 0% DMSO wells, 100% maximal acetylcholine response; 360,000 tested, 0.19% active; activation, % at 3 µM; P08912;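 active means activation above the run's mean over test compounds plus 3 SD, cut at about 23% in these data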;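 further: signal is peak over basal fluorescence ratio across the kinetic read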
Numbers stand for hits; n = inactive.

SMILES	CHRM4 agonist	CHRM4 PAM	CHRM5 antagonist	M5 PAM	CHRM4 antagonist	M5 ag
COC(=O)[C@]12CCCCC=C1N(CCc1ccc(OC)c(OC)c1)C(=O)[C@H](CC(=O)NCCC(C)C)C2	n	n	n	n	n	n
COc1ccc(-c2cc(C(=O)N3CCCCCC3)c3ccccc3n2)c(OC)c1	n	n	n	n	n	n
COc1ccc(NC2CCCN(C(=O)c3ccc(C)c(N4CCNC4=O)c3)C2)cc1 (stereo not drawn)	n	n	n	n	n	n
Cn1c(=O)c(NCCO)c2c3c(cccc31)C(=O)c1ccccc1-2	39	n	n	n	n	32
CCNc1nc(NCC)n2c(SCC(=O)Nc3cccc(Cl)c3)nnc2n1	n	n	n	22.3	n	n
O=C(CCCc1ccccc1)NCCCN1CCOCC1	n	n	n	n	n	n
NC(c1ccccc1)c1ccncc1 (stereo not drawn)	n	n	n	n	n	n
CCCS(=O)(=O)N1CCC(C(=O)N2CCCC2)CC1	n	n	n	21	n	n
CCCNC(=O)CN(c1ccccc1)S(=O)(=O)c1ccc(OC)c(OC)c1	n	n	n	n	n	n
CN(C)c1cc[n+](CC(=O)N2c3ccccc3Sc3ccccc32)cc1	n	n	n	n	48	n
C/C(=N/NC(=O)Nc1ccccc1)c1ccc(C)cc1	n	n	n	n	n	n
Cc1cc(/C=C2/SC(=S)N(c3cccc(Cl)c3)C2=O)c(C)n1-c1cccnc1	n	n	n	n	34	n
CCOC(=O)N1CCN(C(=O)c2cc(OC)cc(OC)c2)CC1	n	n	n	n	n	n
CN1C2CCC1CC(OC(c1ccccc1)c1ccccc1)C2 (stereo not drawn)	n	n	99.1	n	99.1	n
O=C1Nc2ccc(Br)cc2/C1=C/C(=O)c1ccc2c(c1)OCO2	n	n	n	n	46.9	33.8
CCOC(=O)N1CCN(CC(=O)N2c3ccccc3CC2C)CC1 (stereo not drawn)	n	n	n	n	31.4	n
COc1ccc(OCC(=O)NCCNC(=O)c2cccnc2)cc1	n	n	47.5	n	n	n
Cc1cc(C(=O)CN2C(=O)NC(C)(c3cc(F)ccc3F)C2=O)c(C)n1C1CC1 (stereo not drawn)	n	n	n	n	n	n
COc1cc(/C=C/C(=O)OCC(=O)Nc2cc(C)on2)ccc1OCC#N	n	n	n	n	n	n
Cc1cc(NC(=O)COC(=O)C2CCCN2C(=O)c2cccs2)no1 (stereo not drawn)	n	n	n	32	n	n
O=C(NCc1ccccc1)C(CCc1ccccc1)n1c(=O)c(-c2cc3ccccc3[nH]2)nc2ccccc21 (stereo not drawn)	n	n	n	n	n	n
COc1cc(C(=O)Nc2scc(-c3ccccc3)c2C(=O)O)cc(OC)c1OC	n	n	n	n	n	n
CCOCCCNc1ncnc2c1[nH]c1ccccc12	n	n	n	n	n	n
COc1ccc(CNC(=O)Cn2cccc2C(=O)c2ccccc2)cc1	n	n	n	n	n	n
COc1ccc(NC(=O)c2cc(S(=O)(=O)Nc3ccc(OC)cc3)cs2)cc1	n	n	n	n	n	n
SMILES	CHRM4 agonist	CHRM4 PAM	CHRM5 antagonist	M5 PAM	CHRM4 antagonist	M5 ag
O=C(CNC(=O)c1ccco1)OCc1cccc(Cl)c1	n	n	n	n	n	n
C[C@@H]1CN([C@@H](C)CO)C(=O)CCCn2nncc2CO[C@@H]1CN(C)S(=O)(=O)c1cn(C)cn1	n	n	n	n	n	n
COC(=O)[C@]12CCCCC=C1N(Cc1ccc(Cl)cc1Cl)C(=O)[C@H](CC(=O)NCCc1ccccc1OC)C2	n	n	n	n	n	n
CS(=O)(=O)NCCNc1ccc(Cl)cc1[N+](=O)[O-]	n	n	n	n	n	n
COc1ccc(S(=O)(=O)Nc2nc3c(s2)CCCC3)cc1	n	n	n	20	n	n
CN(C)CCOC(c1ccc(Cl)cc1)c1ccccn1 (stereo not drawn)	n	n	n	n	n	n
O=C(COC(=O)c1cc2ccccc2cc1O)NCc1ccccc1	n	n	n	18.4	n	n
COc1ccc(C2NCCc3c2[nH]c2ccccc32)cc1CSc1nc2ccccc2s1 (stereo not drawn)	n	n	n	n	32	n
Cc1c(C(=O)NCc2ccc3c(c2)OCO3)oc2ccc(S(=O)(=O)N3CCCCC3)cc12	n	n	n	n	27	n
CC(C)CCOc1cccc(OCC(=O)Nc2ccncc2)c1	n	n	32.7	n	n	n
O=c1[nH]c2ccccc2c2nc(-c3cccc(S(=O)(=O)N4CCCC4)c3)nn12	n	n	n	n	29.3	n
Cc1ccc(N/C(SCc2ccccc2C)=C(/C#N)C(=O)NCc2ccco2)cc1C	n	n	n	n	26.5	n
O=C(O)c1ccc(-c2ccc(/C=N/Nc3ccc([N+](=O)[O-])cc3)o2)cc1	n	n	27.6	n	n	55.5
COC(=O)c1cc(S(=O)(=O)N2CCN(C(=O)c3ccco3)CC2)cn1C	n	n	n	n	n	n
CN(C)c1cc[n+](Cc2c(Cl)cccc2Cl)cc1	n	n	55	n	61	n
COC(=O)[C@]12CCCCC=C1N(Cc1ccc(Cl)cc1Cl)C(=O)[C@H](CC(=O)NCCCN1CCCC1=O)C2	n	n	n	n	n	n
CN(C)c1ccc(/C=C/C(=O)c2cccc(Br)c2)cc1	349	n	57	n	63	78
COc1ccc(Cl)cc1N(CC(=O)NC(C)(C)C)S(=O)(=O)c1ccc(C)c([N+](=O)[O-])c1	n	22	n	n	n	n
CC(C)N1CN(c2ccccc2)C(=S)N(c2ccccc2)C1	n	18	n	n	n	n
Cc1cc(C)c(-c2csc(NC(=O)c3cc([N+](=O)[O-])ccc3N3CCOCC3)n2)c(C)c1	n	n	n	n	36	n
C=CCSC1=C(C#N)C(c2ccccc2Cl)C(C(=O)c2cccs2)C(O)(C(F)(F)F)N1 (stereo not drawn)	n	n	27	n	n	n
CCOC(=O)C1CCN(CC(C)(C)NS(=O)(=O)c2ccccc2)CC1	n	n	n	n	n	n
O=C(CCc1ccccc1)NC(NC(=S)Nc1cccc(Cl)c1)C(Cl)(Cl)Cl (stereo not drawn)	n	n	34	n	n	n

Bioassay records as filed in PubChem BioAssay.
